Activity calls are given as the source filed them. The calls are words filed in the database; no cut-off is given here.
Assays:
[1] = system: Rattus norvegicus; experiment: Insulinotropic activity in po dosed fasted Wistar fatty rat assessed as […] administered 4 hr prior to glucose-challenge by oral glucose tolerance test relative to vehicle control; assay type: functional
In short: (§1)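 Female Wistar fatty rats, 12–17 weeks old, were fasted overnight. They were dosed orally with compound in 0.5% methylcellulose 1 h (1 mg/kg) or 4 h (3 mg/kg) before a 1 g/kg oral glucose load. Plasma glucose was sampled to 120 min, n = 6. Effective dose was defined by statistical significance on plasma glucose AUC versus vehicle.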

[2] = system: Rattus norvegicus; experiment: Insulinotropic activity in po dosed fasted Wistar fatty rat assessed as […] administered 1 hr prior to glucose-challenge by oral glucose tolerance test relative to vehicle control; assay type: functional; in short: as §1
[3] = system: Rattus norvegicus; experiment: Insulinotropic activity in po dosed Goto-Kakizaki rat assessed as increase in plasma insulin secretion administered 1 hr prior to glucose-challenge by oral glucose tolerance test; assay type: functional
In short: (§2)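 Male GK rats, 41 weeks old, were fasted overnight. They received compound suspended in 0.5% methylcellulose orally, 1–10 mg/kg, 1 h before a 1 g/kg oral glucose load. Tail-vein blood was taken pre-dose, at 0 min and at 10, 30, 60 and 120 min. Plasma glucose was read by autoanalyzer and insulin by radioimmunoassay, with AUC0–120min. n = 6. Williams/Shirley–Williams tests versus vehicle.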

[4] = system: Rattus norvegicus; experiment: Insulinotropic activity in po dosed Goto-Kakizaki rat assessed as decrease in plasma glucose level administered 1 hr prior to glucose-challenge by oral glucose tolerance test; assay type: functional; in short: as §2
[5] = species on record: Rattus norvegicus; experiment: Drug metabolism in rat assessed as taurine conjugate formation measured in bile; assay type: ADME, organism-based; details: in vivo
[6] = species on record: Rattus norvegicus; experiment: Drug metabolism in rat assessed as beta-oxidation derivative formation; assay type: ADME, organism-based; details: in vivo
[7] = species on record: Canis familiaris; experiment: Drug metabolism in dog assessed as biphenylylcarboxylic acid derivative formation measured in feces; assay type: ADME, organism-based, Canis lupus familiaris; details: in vivo
[8] = species on record: Rattus norvegicus; experiment: Drug metabolism in rat assessed as biphenylylcarboxylic acid derivative formation in feces; assay type: ADME, organism-based; details: in vivo
[9] = species on record: Canis familiaris; experiment: Drug metabolism in dog assessed as acyl glucuronide derivative formation measured in feces; assay type: ADME, organism-based, Canis lupus familiaris; details: in vivo
[10] = species on record: Rattus norvegicus; experiment: Drug metabolism in rat assessed as acyl glucuronide derivative formation in bile; assay type: ADME, organism-based; details: in vivo
[11] = species on record: Rattus norvegicus; experiment: Drug metabolism in rat assessed as acyl glucuronide derivative formation measured in feces; assay type: ADME, organism-based; details: in vivo
[12] = species on record: Rattus norvegicus; experiment: Drug metabolism in rat assessed as taurine conjugate formation measured in feces; assay type: ADME, organism-based; details: in vivo
[13] = species on record: Canis familiaris; experiment: Drug metabolism in dog assessed as taurine conjugate formation measured in feces; assay type: ADME, organism-based, Canis lupus familiaris; details: in vivo
[14] = species on record: Canis familiaris; experiment: Drug metabolism in dog assessed as beta-oxidation derivative formation; assay type: ADME, organism-based, Canis lupus familiaris; details: in vivo
[15] = species on record: Rattus norvegicus; experiment: Drug metabolism in rat assessed as biphenylylcarboxylic acid derivative formation; assay type: ADME, organism-based; details: in vivo
[16] = molecular target: T1, Free fatty acid receptor 1 (Homo sapiens, UniProt O14842); experiment: Agonist activity at human GP40 receptor expressed in CHO cells assessed as increase in intracellular calcium level at 10 uM for 90 secs by FLIPR assay in the presence of 0.1% BSA relative to gamma-linolenic acid; assay type: functional, cell-based
In short: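 CHO dhfr cells stably expressing human GPR40/FFA1 (NM_005303) plated overnight at 37 °C, 5% CO₂, then loaded 60 min at 37 °C with Fluo 4 AM (2.5 μg/mL), 2.5 mmol/L probenecid and 0.1% fatty acid-free BSA. Ca²⁺ rise after compound addition read on FLIPR Tetra for 90 s. Activity = (test − vehicle)/(10 μM γ-linolenic acid − vehicle) × 100.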

[17] = system: Rattus norvegicus; experiment: Insulinotropic activity in Goto-Kakizaki rat assessed as increase in plasma insulin secretion at 1 to 10 mg/kg, po after 1 hr measured at glucose charge (0 mins)
[18] = system: Rattus norvegicus; experiment: Insulinotropic activity in Goto-Kakizaki rat assessed as decrease in plasma glucose level at 1 to 10 mg/kg, po administered 1 hr prior to glucose-challenge by oral glucose tolerance test; assay type: functional, organism-based; details: TDE = time-dependent effect; in short: as §2
[19] = system: Rattus norvegicus; experiment: Insulinotropic activity in Goto-Kakizaki rat assessed as increase in plasma insulin secretion at 1 to 10 mg/kg, po administered 1 hr prior to glucose-challenge by oral glucose tolerance test; assay type: functional, organism-based; details: TDE = time-dependent effect; in short: as §2
[20] = system: HepG2; experiment: Induction of apoptosis in human HepG2 cells assessed as caspase 3/7 activity at 30 uM after 1 day by CaspaseGlo assay relative to staurosporine; assay type: cell-based; details: hepg2, 24 h
In short: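 HepG2 cells were seeded at 2 × 10⁴ cells/well. They were exposed to compounds for 1 day in DMEM with 0.5% FBS, 2 mM L-glutamine and 1 mM pyruvate. Caspase-3/7 was read by Caspase-Glo luminescence, n = 3. Values are % = (RLU compound − RLU 1% DMSO)/(RLU 30 μM staurosporine − RLU 1% DMSO) × 100.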

[21] = molecular target: Free fatty acid receptor 1 (Rattus norvegicus, UniProt Q8K3T4); experiment: Displacement of 3-[4-({2',6'-dimethyl-6-[(4-[3H])-phenylmethoxy]biphenyl-3-yl}methoxy)phenyl]propanoic acid from rat GPR40 expressed in CHO cells after 90 mins by liquid scintillation counting in the presence of 0.2%BSA; assay type: cell-based
In short: (§3)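 Membranes came from CHO lines stably expressing human or rat GPR40/FFA1. Assay buffer was 25 mmol/L Tris-HCl pH 7.5 with 5 mmol/L EDTA, protease inhibitors, 0.05% CHAPS and 0.2% fatty-acid-free BSA. Compounds competed with 2 or 6 nmol/L tritiated phenylpropanoic acid ligand for 90 min at room temperature. Bound ligand was filtered and counted by scintillation. Nonspecific binding used 10 μmol/L unlabeled ligand. IC50 was converted to Ki by Cheng–Prusoff using the measured Kd.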

[22] = molecular target: T1, Free fatty acid receptor 1; experiment: Displacement of 3-[4-({2',6'-dimethyl-6-[(4-[3H])-phenylmethoxy]biphenyl-3-yl}methoxy)phenyl]propanoic acid from human GPR40 expressed in CHO cells after 90 mins by liquid scintillation counting in the presence of 0.2% BSA; assay type: cell-based; in short: as §3
[23] = Lipophilicity, log D of the compound at pH 7.4 by HPLC analysis; assay type: physicochemical; details: buffer
In short: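 Log D at pH 7.4 was estimated from HPLC relative retention time against standard compounds.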

[24] = molecular target: T1, Free fatty acid receptor 1; experiment: Agonist activity at human GP40 receptor expressed in CHO cells assessed as increase in intracellular calcium level for 90 secs by FLIPR assay in the presence of 0.1% BSA; assay type: functional, cell-based

Free fatty acid receptor 1 (Rattus norvegicus, UniProt Q8K3T4), sequence (Q8K3T4 whole entry): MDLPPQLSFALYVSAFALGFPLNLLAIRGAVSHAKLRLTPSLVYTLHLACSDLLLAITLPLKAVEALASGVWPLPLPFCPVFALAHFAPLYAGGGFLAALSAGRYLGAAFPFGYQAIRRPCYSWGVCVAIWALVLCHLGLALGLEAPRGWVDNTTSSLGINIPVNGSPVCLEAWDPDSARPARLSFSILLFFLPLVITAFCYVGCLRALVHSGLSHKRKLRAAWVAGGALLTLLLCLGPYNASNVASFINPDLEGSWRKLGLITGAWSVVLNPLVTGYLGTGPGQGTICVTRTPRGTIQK
T1 sequence (O14842 whole entry): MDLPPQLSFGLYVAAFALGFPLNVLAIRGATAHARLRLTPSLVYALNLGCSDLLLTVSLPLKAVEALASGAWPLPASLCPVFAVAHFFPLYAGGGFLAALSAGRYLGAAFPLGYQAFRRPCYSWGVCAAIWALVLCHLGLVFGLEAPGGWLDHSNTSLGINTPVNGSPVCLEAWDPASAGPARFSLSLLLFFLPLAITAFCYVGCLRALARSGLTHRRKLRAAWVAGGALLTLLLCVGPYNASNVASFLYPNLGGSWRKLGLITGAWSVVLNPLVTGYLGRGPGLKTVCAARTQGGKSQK

| Structure (SMILES) | ED [1] | ED [2] | Efficacy [16] [%] | Activity [20] [%] | Ki [21] [nM] | Ki [22] [nM] | logD [23] | EC50 [24] [nM] | other results |
| --- | --- | --- | --- | --- | --- | --- | --- | --- | --- |
| Cc1cc(OCCCS(C)(=O)=O)cc(C)c1-c1cccc(COc2ccc3c(c2)OC[C@H]3CC(=O)O)c1.O | 3 mg/kg | 1 mg/kg | – | – | – | – | – | – | minimal effective dose ([3]; read-out: MED): 10 mg/kg; minimal effective dose ([4]; read-out: MED): 3 mg/kg |
| Cc1cc(OCCCS(C)(=O)=O)cc(C)c1-c1cccc([14CH2]Oc2ccc3c(c2)OC[C@H]3CC(=O)O)c1 | – | – | – | – | – | – | – | – | Drug metabolism [5]: Active; Drug metabolism [6]: Not Active; Drug metabolism [7]: Active; Drug metabolism [8]: Active; Drug metabolism [9]: Active; Drug metabolism [10]: Active; Drug metabolism [11]: Active; Drug metabolism [12]: Active; Drug metabolism [13]: Active; Drug metabolism [14]: Not Active; Drug metabolism [15]: Active |
| Cc1cc(OCCCS(C)(=O)=O)cc(C)c1-c1cccc(COc2ccc3c(c2)OC[C@H]3CC(=O)O)c1 | – | – | 107 | – | – | – | – | – | Activity [17]: Active; Activity [3]: Dose-dependent effect; Activity [18]: tde; Activity [4]: Dose-dependent effect; Activity [19]: tde |
| CCS(=O)(=O)CCOc1cc(C)c(-c2cccc(COc3ccc4c(c3)OC[C@H]4CC(=O)O)c2)c(C)c1 | 3 mg/kg | – | 107 | -1.3 | 170 | 37 | 2.73 | 14 | – |
| Cc1cc(OCCCS(C)(=O)=O)c(F)c(C)c1-c1cccc(COc2ccc3c(c2)OC[C@H]3CC(=O)O)c1 | 3 mg/kg | 1 mg/kg | 104 | -1.1 | 200 | 18 | 2.68 | 16 | – |
| Cc1cc(OCC2(O)CCS(=O)(=O)CC2)cc(C)c1-c1cccc(COc2ccc3c(c2)OC[C@H]3CC(=O)O)c1 | 3 mg/kg | inactive | 107 | -1.8 | 170 | 24 | 2.43 | 13 | – |
| Cc1cc(OC2CCS(=O)(=O)CC2)cc(C)c1-c1cccc(COc2ccc3c(c2)OC[C@H]3CC(=O)O)c1 | 3 mg/kg | 1 mg/kg | 103 | -2.5 | 170 | 36 | 2.75 | 22 | – |
| Cc1cc(OCC2(C)COC2)cc(C)c1-c1cccc(COc2ccc3c(c2)OCC3CC(=O)O)c1 (racemic) | – | – | 103 | 23.6 | 83 | 21 | 3.86 | 24 | – |
| Cc1cc(OC2CCN(C)CC2)cc(C)c1-c1cccc(COc2ccc3c(c2)OC[C@H]3CC(=O)O)c1.Cl | inactive | – | 107 | -1.3 | 66 | 8.8 | 3.1 | 19 | – |
| Cc1cc(OCc2cccc3nccn23)cc(C)c1-c1cccc(COc2ccc3c(c2)OC[C@H]3CC(=O)O)c1 | – | – | 107 | 17.7 | 190 | 15 | 3.8 | 17 | – |
